Assay results as given in ChEMBL document CHEMBL1133009, “Permanently charged chiral 1,4-dihydropyridines: molecular probes of L-type calcium channels. Synthesis and pharmacological characterization of methyl(omega-trimethylalkylammonium) 1,4-dihydro-2,6-dimethyl-4-(3-nitrophenyl)-3,5-pyridinedicarboxylate iodide, calcium channel antagonists” (J Med Chem, 2000).

Legend:
[1] = test system: GH4-C1; experiment: Pseudo Hill coefficient for the inhibition of Barium currents in GH4C1 cells was determined.; type: cell-based; settings: Rattus norvegicus
Method in brief: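 Whole-cell voltage clamp of GH4C1 rat pituitary cells cultured 2-6 days, bathed in normal Tyrode's (pH 7.4). Held at -40 mV to inactivate T-type channels. Each DHP concentration (0.03-10 µM, increasing order) equilibrated 30 s, then a 200 or 50 ms pulse to +10 mV. Currents normalized to capacitance (pA/pF); IC50 and Hill slope fitted by Hill equation; 6-7 cells.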

[2] = target: T1, Voltage-gated L-type calcium channel (Rattus norvegicus, UniProt P22002+Q02485+P27732); experiment: Pseudo Hill coefficient for inhibition of [3H](+)-PN200-110 binding to GH4C1 cells under depolarized conditions (50 mM K+).; type: cell-based; settings: gh4-c1
Method in brief: (§1)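 Intact GH4C1 cells attached to the culture dish, competition against [3H]-(+)-PN200-110 in depolarizing Hank's buffer (50 mM K+, pH 7.4). IC50 and slope from Hill equation fit; KI = IC50/(1+[L]/KD); n = 4-6 experiments, mean ± SEM.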

[3] = target: T1, Voltage-gated L-type calcium channel; experiment: Pseudo Hill coefficient for inhibition of [3H](+)-PN200-110 binding to GH4C1 cells; type: cell-based; settings: gh4-c1
Method in brief: (§2)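 Competition against [3H]-(+)-PN200-110 in GH4C1 membranes, protein by Bradford. IC50 and pseudo Hill slope from Hill equation fit of specific DPM bound; KI = IC50/(1+[L]/KD); n = 4-6 experiments.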

[4] = Compound was tested for its inhibition of Barium currents in GH4C1 cells.; type: functional, cell-based, Rattus norvegicus; settings: gh4-c1
[5] = target: T1, Voltage-gated L-type calcium channel; experiment: Inhibition of [3H](+)-PN200-110 binding to calcium channels of rat cerebral cortex membrane.; type: tissue-based
Method in brief: (§3)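 Rat cerebral cortex membranes, protein by Bradford, competition with [3H]-(+)-PN200-110. IC50 and pseudo Hill slope from Hill equation fit of specific DPM bound; KI = IC50/(1+[L]/KD); n = 4-6 experiments.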

[6] = target: T2, Voltage-dependent L-type calcium channel subunit alpha-1C (Rattus norvegicus, UniProt P22002); experiment: Inhibition of [3H](+)-PN200-110 binding to calcium channels of rat heart membranes.; type: cell membranes, Membrane
T2 sequence (P22002 whole entry): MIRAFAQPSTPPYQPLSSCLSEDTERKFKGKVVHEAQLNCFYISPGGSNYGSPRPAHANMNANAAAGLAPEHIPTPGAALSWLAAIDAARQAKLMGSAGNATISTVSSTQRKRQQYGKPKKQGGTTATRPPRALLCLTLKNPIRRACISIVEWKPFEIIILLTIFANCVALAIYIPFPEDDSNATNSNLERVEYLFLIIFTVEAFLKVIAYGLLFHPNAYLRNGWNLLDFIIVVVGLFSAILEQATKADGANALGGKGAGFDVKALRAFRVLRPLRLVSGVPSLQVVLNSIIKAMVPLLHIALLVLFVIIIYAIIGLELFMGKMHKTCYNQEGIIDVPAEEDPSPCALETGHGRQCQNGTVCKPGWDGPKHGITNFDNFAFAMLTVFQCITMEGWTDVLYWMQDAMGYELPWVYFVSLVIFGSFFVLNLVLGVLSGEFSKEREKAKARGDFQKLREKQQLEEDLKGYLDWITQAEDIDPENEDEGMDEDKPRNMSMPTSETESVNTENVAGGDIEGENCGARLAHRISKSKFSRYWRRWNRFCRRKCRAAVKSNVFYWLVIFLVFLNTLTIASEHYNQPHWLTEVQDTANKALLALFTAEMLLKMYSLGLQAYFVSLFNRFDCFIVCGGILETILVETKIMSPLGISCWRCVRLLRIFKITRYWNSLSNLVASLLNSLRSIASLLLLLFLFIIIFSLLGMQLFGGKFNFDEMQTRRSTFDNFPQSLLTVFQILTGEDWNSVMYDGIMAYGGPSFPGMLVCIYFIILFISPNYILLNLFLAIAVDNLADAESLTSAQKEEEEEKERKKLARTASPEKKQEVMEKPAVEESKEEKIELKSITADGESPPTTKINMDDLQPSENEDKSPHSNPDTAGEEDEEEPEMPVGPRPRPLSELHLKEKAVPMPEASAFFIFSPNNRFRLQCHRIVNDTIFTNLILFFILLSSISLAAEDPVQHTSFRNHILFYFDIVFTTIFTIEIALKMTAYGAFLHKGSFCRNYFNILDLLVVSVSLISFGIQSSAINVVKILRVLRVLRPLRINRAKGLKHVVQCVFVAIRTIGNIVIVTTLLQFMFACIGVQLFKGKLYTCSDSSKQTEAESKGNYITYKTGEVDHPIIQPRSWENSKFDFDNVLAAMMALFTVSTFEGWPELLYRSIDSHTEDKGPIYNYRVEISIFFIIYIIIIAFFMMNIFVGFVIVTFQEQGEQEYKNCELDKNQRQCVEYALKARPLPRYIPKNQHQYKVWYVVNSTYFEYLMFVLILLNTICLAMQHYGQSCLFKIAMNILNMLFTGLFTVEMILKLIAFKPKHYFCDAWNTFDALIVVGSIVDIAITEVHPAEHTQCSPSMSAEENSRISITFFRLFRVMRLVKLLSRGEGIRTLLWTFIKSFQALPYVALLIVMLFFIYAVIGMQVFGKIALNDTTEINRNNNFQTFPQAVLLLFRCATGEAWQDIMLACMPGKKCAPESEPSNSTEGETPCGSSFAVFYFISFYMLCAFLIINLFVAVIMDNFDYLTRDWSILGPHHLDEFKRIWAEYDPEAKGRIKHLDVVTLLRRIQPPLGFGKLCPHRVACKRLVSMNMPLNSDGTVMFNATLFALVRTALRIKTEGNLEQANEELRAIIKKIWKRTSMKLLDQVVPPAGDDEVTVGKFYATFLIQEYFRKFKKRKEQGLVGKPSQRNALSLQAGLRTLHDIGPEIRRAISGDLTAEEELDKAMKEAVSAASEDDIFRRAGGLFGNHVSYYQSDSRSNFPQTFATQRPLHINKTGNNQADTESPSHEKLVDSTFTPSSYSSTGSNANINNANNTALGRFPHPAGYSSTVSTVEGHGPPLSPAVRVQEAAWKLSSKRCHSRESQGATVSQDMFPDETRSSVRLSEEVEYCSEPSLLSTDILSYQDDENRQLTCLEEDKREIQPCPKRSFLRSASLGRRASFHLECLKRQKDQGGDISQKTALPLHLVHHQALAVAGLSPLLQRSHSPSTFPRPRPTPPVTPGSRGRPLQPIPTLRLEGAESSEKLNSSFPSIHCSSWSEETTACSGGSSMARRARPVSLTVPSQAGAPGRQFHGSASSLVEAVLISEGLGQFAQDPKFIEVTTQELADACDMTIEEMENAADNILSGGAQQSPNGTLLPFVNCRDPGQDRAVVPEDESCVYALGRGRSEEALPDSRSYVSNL
Method in brief: (§4)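 Using rat heart membranes (protein by Bradford), displacement of [3H]-(+)-PN200-110. IC50 and pseudo Hill slope from Hill equation fit; KI = IC50/(1+[L]/KD); n = 4-6 experiments.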

[7] = target: T1, Voltage-gated L-type calcium channel; experiment: Inhibition of [3H](+)-PN200-110 binding to calcium channels of rat GH4C1 cells.; type: cell-based; settings: gh4-c1; method in brief: as §2
[8] = target: T1, Voltage-gated L-type calcium channel; experiment: Inhibition of [3H](+)-PN200-110 binding to calcium channels of GH4C1 cells under depolarized conditions (50 mM K+).; type: cell-based; settings: gh4-c1; method in brief: as §1
[9] = target: T1, Voltage-gated L-type calcium channel; experiment: Pseudo Hill coefficient for inhibition of [3H](+)-PN200-110 binding to calcium channels of rat cerebral cortex membrane; type: tissue-based; method in brief: as §3
[10] = target: T2, Voltage-dependent L-type calcium channel subunit alpha-1C; experiment: Pseudo Hill coefficient for inhibition of [3H](+)-PN200-110 binding to calcium channels of rat heart membranes; type: cell membranes, Membrane; method in brief: as §4
[11] = target: T1, Voltage-gated L-type calcium channel; experiment: Inhibition of [3H](+)-PN200-110 binding to calcium channels of GH4C1 cells.; type: cell-based; settings: gh4-c1; method in brief: as §2

Row | Compound | nH [1] | nH [2] | nH [3] | IC50 [4] | Ki [5] | Ki [6] | Ki [7] | Ki [8] | nH [9] | nH [10] | Ki [11]
1 | COC(=O)C1=C(C)NC(C)=C(C(=O)OCCCCCCCC[N+](C)(C)C)[C@H]1c1cccc([N+](=O)[O-])c1.[I-] | 1 | 1.1 | 1.3 | 1400 nM | 24.6 nM | 8 nM | 11.4 nM | 129.2 nM | 1.6 | 1.2 | –
2 | COC(=O)C1=C(C)NC(C)=C(C(=O)OCCCCCCCC[N+](C)(C)C)[C@@H]1c1cccc([N+](=O)[O-])c1.[I-] | 0.8 | 1 | 1.2 | 5100 nM | 717.8 nM | 497 nM | 420 nM | 895 nM | 1 | 1.1 | –
3 | COC(=O)C1=C(C)NC(C)=C(C(=O)OCC[N+](C)(C)C)C1c1cccc([N+](=O)[O-])c1.[I-] (racemic) | 0.7 | 1.7 | 0.9 | 17700 nM | 1372 nM | 1510 nM | – | 248.5 nM | 1 | 1 | 2111 nM
4 | COC(=O)C1=C(C)NC(C)=C(C(=O)OCC[N+](C)(C)C)[C@H]1c1cccc([N+](=O)[O-])c1.[I-] | 0.4 | 0.9 | 0.9 | 28100 nM | 1246 nM | 999 nM | 1940 nM | 651 nM | 0.9 | 1 | –
5 | COC(=O)C1=C(C)NC(C)=C(C(=O)OCC[N+](C)(C)C)[C@@H]1c1cccc([N+](=O)[O-])c1.[I-] | 0.3 | 0.5 | 0.6 | 271000 nM | 14013 nM | 13700 nM | – | 3988 nM | 0.8 | 0.9 | 48120 nM
6 | COC(=O)C1=C(C)NC(C)=C(C(=O)OCCCCCCCC[N+](C)(C)C)C1c1cccc([N+](=O)[O-])c1.[I-] (racemic) | 0.9 | 1.3 | 1.5 | 1500 nM | 37.2 nM | 99.2 nM | 16.8 nM | 68.6 nM | 1.4 | 1.1 | –
